MrgX1 antag = antagonists of human MrgX1 receptor, primary screen, HEK293 cells, Fluo-4 calcium flux; Mas-related G-protein coupled receptor member X1 (Homo sapiens), Q96LB2; BAM8-22 antagonism; active compounds read low; B-score at 10 µM; 310,000 tested, 1.3% active;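 active means calcium-response B-score plate-corrected more than 3 library SD below zero, starting fluorescence within 5 deviations, no agonist response on first addition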;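 further: peak minus trough fluorescence over baseline after final BAM8-22 challenge near maximal dose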
Target sequence (Q96LB2 whole entry, looked up): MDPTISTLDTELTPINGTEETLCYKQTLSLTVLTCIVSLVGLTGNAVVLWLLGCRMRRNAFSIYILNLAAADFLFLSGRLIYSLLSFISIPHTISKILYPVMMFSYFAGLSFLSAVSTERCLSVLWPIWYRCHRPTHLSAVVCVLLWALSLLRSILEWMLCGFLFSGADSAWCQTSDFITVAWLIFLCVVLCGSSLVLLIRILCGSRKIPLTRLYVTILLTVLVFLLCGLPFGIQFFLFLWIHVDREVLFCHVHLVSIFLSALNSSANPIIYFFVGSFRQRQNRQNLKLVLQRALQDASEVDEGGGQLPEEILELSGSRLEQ
RGS4 block = RGS4 inhibitors, primary screen, cell-based, HEK293 M3R inducible RGS4, calcium flux | B-score at 10 µM | Regulator of G-protein signaling 4 (Homo sapiens), P49798 | Fluo-4 calcium flux; active compounds read high; triggered by carbachol at its EC20 | 310,000 tested, 0.45% active;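 active means B-score, a plate-corrected calcium signal, over three deviations above library mean, with baseline fluorescence within five deviations of library mean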;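 further: RGS4 expression induced by doxycycline in cells with stable M3 receptor; B-score is computed from the integrated fluorescence ratio over baseline after carbachol; higher B-score means a larger calcium signal and so more RGS4 inhibition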
Target sequence (P49798 whole entry, looked up): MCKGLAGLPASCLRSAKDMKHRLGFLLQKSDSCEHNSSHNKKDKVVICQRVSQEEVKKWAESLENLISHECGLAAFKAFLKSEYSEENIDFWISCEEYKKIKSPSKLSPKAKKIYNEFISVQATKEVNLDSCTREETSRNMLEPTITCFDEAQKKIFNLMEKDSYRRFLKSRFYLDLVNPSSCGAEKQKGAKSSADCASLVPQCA
MrgX1 agonist = agonists of human MrgX1 receptor, primary screen, HEK293 cells, Fluo-4 calcium flux. B-score at 10 µM. Fluo-4 calcium fluorescence, agonist mode; active compounds read high. Mas-related G-protein coupled receptor member X1 (Homo sapiens), Q96LB2. 310,000 tested, 0.44% active;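 active means calcium response B-score plate-corrected fluorescence ratio at least 3 library SD, with starting fluorescence B-score inside 5 SD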
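Assay system: stable human MrgX1 HEK293 cell line. Quantity: 15,000 cells per well. Schedule: cells plated overnight, dye loaded 0.5 h 37 °C, 0.5 h room temperature. Detection: Fluo-4 NW calcium-flux fluorescence, kinetic read. Read-out basis: peak-minus-minimum fluorescence over baseline, converted to B scores. Control set: positive and negative control wells on each plate.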
MrgX1 PAM = positive allosteric modulators of MrgX1, primary screen, HEK293 cells, Fluo-4 calcium flux; FDSS; active compounds read high; 310,000 tested, 0.63% active; B-score at 10 µM; AID 588675, 2011;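 active means plate-corrected calcium response at least 3 library SD above typical, normal starting fluorescence, not activating the receptor alone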;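 further: compound read alongside a low EC10 to EC30 dose of BAM8-22 agonist; peak minus trough fluorescence over baseline measured at the second addition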
RGS4 pot = RGS4 potentiators or activators, primary screen, cell-based, HEK293 M3R inducible RGS4, calcium flux. B-score at 10 µM. carbachol calcium flux Fluo4; active compounds read low. 310,000 tested, 0.92% active;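 active means B-score of the integrated calcium signal more than 4 SD below the library mean, with starting fluorescence not abnormally high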;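 further: negative B-score means reduced calcium response which marks RGS4 activation or potentiation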
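System: HEK293 FlpIn-TREx cells, stable M3R, doxycycline-inducible RGS4. Timing: overnight RGS4 induction, 30 min dye load 37 °C, 20 min compound RT. Also added: carbachol, ECmax concentration. Measured by: Fluo4 fluorescence kinetic imaging of calcium. Evaluation: integrated calcium ratio converted to B score.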
MrgX1 PAM conf = MrgX1 positive allosteric modulators, duplicate retest, confirmation, HEK293 cells, Fluo-4 calcium flux; Fluo-4 calcium fluorescence, FDSS; activation (ratio percentage), % at 10 µM; 1,200 tested, 13% active; shares compounds with MrgX1 PAM; AID 602413, 2012;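 active means ratio at least 3 SD above the weak peptide control, stable starting fluorescence, no direct agonism earlier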;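 further: compound followed by low BAM8-22 agonist challenge near EC20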
HEK293 Ca flux = nonspecific calcium signal in parental HEK293, confirmation, counter-screen for MrgX1 antagonist project, parental HEK293 cells, Fluo-4 calcium flux; shares compounds with MrgX1 antag; Fluo-4 calcium fluorescence, FDSS; AID 624111, 2012; fluorescence ratio F(max-min)/F0 at 10 µM; 4,000 tested, 2% active;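 active means duplicate-averaged calcium fluorescence ratio at least three times the standard deviation of buffer wells, a nonspecific response in parental cells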
HEK293 Ca counter = calcium response in parental HEK293 cells, primary screen, counter-screen for MrgX1 allosteric activator project, cell-based, Fluo-4 calcium flux, duplicate; AID 624114, 2012; fluorescence ratio F(max-min)/F0 at 10 µM; 4,000 tested, 0.4% active; shares compounds with MrgX1 antag; Fluo-4 fluorescence ratio; active compounds read high;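 active means calcium fluorescence ratio, averaged over duplicates, at least 3 SD of the buffer-well ratio, meaning a nonspecific response in receptor-free cells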;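 further: untransfected parental HEK293 lacking MrgX1 used as counterscreen for MrgX1 allosteric activators; fluorescence change taken during the second addition on a kinetic imager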
HEK293 Ca cntr2 = calcium response in parental HEK293 cells, primary screen, counter-screen for MrgX1 agonist project, cell-based, Fluo-4 calcium flux, duplicate, agonist mode; shares compounds with MrgX1 antag; Fluo-4 calcium fluorescence (FDSS); active compounds read high; fluorescence ratio F(max-min)/F0 at 10 µM; 4,000 tested, 8.7% active; AID 624115, 2012;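 active means calcium fluorescence ratio at least three times the spread of buffer wells, meaning a non-specific response in parental cells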
Hits are given with their value; . = inactive; / = no result shown. In the library only some 3.5% were active in any assay of this set; here they are far more common.

SMILES	MrgX1 antag	RGS4 block	MrgX1 agonist	MrgX1 PAM	RGS4 pot	MrgX1 PAM conf	HEK293 Ca flux	HEK293 Ca counter	HEK293 Ca cntr2
Cc1ccc(-c2nn(-c3ccccc3)cc2CO)cc1	.	.	.	37.6	.	6.8%	.	.	.
COCc1cc(Sc2ccc(Cl)cc2)nc(-c2ccccc2)n1	.	.	.	14	.	.	.	.	.
CC(NC(=O)Nc1ccc(Br)cc1)C(C)(C)C (centres undefined)	.	.	.	7.83	.	.	.	.	.
CCN(CC)C(=O)Cn1cnc2sc(C(=O)Nc3cc(OC)c(OC)c(OC)c3)c(C)c2c1=O	.	.	.	.	.	/	/	/	/
CC(=O)NC(C)(CC(=O)c1ccccc1)c1ccccc1 (centres undefined)	.	.	.	.	.	/	/	/	/
Cc1ccc(NS(=O)(=O)c2cc(C(=O)Nc3cccc(N(C)S(C)(=O)=O)c3)ccc2C)c(C)c1	.	.	.	.	.	/	/	/	/
CC1=C(C(=O)OCC2CCCO2)C(c2ccc(Cl)c(Cl)c2)NC(=O)N1 (centres undefined)	.	.	.	.	.	/	/	/	/
C=CCn1c(=O)c(C(=O)Nc2ccccc2S(N)(=O)=O)c(O)c2ccccc21	.	.	.	8.4	.	.	.	.	.
COC(=O)c1ccc(OC)c(CSc2nnc(COc3ccccc3)o2)c1	.	.	.	.	.	/	/	/	/
c1ccc(NCC2OCc3ccccc3CO2)cc1	.	.	.	.	.	/	/	/	/
CCN1C(=O)N[C@H](c2ccccc2)C(C(C)=O)=C1C	.	.	.	.	.	/	/	/	/
COc1ccc(C2=C(Nc3ccc(C)cc3)c3ccccc3C2=O)cc1	.	.	.	10.9	.	.	.	.	.
CCSc1nc2c(c(=O)[nH]1)C(c1ccncc1)C(C(=O)OC(C)C)=C(C)N2 (centres undefined)	.	.	.	.	.	/	/	/	/
CCn1c(/N=C/c2ccccc2NS(=O)(=O)c2ccc(C)cc2)nc2ccccc21	.	/	.	14	/	.	.	.	.
COc1cc(C(=O)Nc2cc3c(cc2N2CCCCC2)n(C)c(=O)n3C)cc(OC)c1OC	.	.	.	.	.	/	/	/	/
CCOC(=O)c1cnc2ccc(C(=O)OC)cc2c1NCCN1CCOCC1	.	.	.	.	.	/	/	/	/
COc1ccc(-c2cn(-c3ccccc3)nc2CO)cc1	.	.	.	8.57	.	.	.	.	.
COc1cccc(NC(=O)CN2C(=O)COc3ccc(Cl)cc32)c1	.	.	.	7.7	.	.	.	.	.
CC(C)(C)c1cc(N)n2nc(C(C)(C)C)cc2n1	.	.	.	7.7	.	.	.	.	.
CCCCNC(=O)c1onc(CSc2cccc(C)c2)c1C(=O)O	.	.	.	.	.	/	/	/	/
CCC(C)C1Nc2ccc(C(=O)NCCc3ccc(OC)c(OC)c3)cc2NC1=O (centres undefined)	.	.	.	.	.	/	/	/	/
CCCc1nnc(SCC(=O)N2CCOCC2)n1C	.	.	.	.	.	/	/	/	/
CCCn1c(=O)c(C(=O)Nc2cccc(C)c2)c(O)c2ccccc21	.	.	.	7.16	.	.	.	.	.
Cc1ccc(C(=O)N2CCN(S(=O)(=O)c3ccccc3[N+](=O)[O-])CC2)o1	.	.	.	.	.	/	/	/	/
O=C(NNc1ccccc1)Nc1ccccc1F	.	.	.	.	.	/	/	/	/
COc1ccccc1CN1C(=O)c2ccccc2C1C(=O)NC1CCC(C)CC1 (centres undefined)	.	.	.	9.8	.	.	.	.	.
